Among the data in ChEMBL document CHEMBL1132481 (J Med Chem, 1999) are IC50 and Ratio values, retold here.

The target in assay [1] is T1, Sodium-dependent dopamine transporter (Rattus norvegicus, UniProt P23977). Kind of assay: Inhibitory potency against [3H]DA uptake […]. The procedure, abridged: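 Rat striatal S1 fraction (CO2-anesthetized rats) diluted in Krebs-phosphate buffer (pH 7.4, O2/CO2-equilibrated, with pargyline and ascorbate). Preincubated with drug 10 min at 37 °C, then [3H]DA for 2.0 min. Nonspecific uptake measured at 0 °C. Stopped with chilled buffer and GF/C filtration, then scintillation counting. IC50 from usually five concentrations, each in duplicate.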
T1 sequence (P23977 whole entry): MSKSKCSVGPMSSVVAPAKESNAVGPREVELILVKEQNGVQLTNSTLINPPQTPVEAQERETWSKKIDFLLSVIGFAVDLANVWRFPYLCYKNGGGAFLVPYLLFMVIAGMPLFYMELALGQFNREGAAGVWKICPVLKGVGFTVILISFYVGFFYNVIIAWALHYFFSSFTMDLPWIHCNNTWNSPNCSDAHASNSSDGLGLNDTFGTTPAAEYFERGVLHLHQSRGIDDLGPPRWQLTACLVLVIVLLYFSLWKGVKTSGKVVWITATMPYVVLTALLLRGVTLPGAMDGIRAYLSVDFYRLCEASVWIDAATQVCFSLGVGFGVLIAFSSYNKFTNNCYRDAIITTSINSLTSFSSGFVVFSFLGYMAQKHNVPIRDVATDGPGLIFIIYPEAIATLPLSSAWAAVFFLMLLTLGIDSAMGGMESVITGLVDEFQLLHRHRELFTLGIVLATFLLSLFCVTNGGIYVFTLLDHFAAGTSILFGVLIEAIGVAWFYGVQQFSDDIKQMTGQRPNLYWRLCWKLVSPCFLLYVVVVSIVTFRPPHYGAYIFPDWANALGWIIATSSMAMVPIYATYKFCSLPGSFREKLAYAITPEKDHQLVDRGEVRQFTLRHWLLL

The target in assay [2] is Sodium-dependent serotonin transporter (Rattus norvegicus, UniProt P31652). In words: Selectivity for the Serotonin transporter using [3H]paroxetine binding assay. In a few lines: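 Serotonin transporter binding used 1.5 mg hindbrain from male Sprague–Dawley rats with 0.2 nM [3H]paroxetine. Buffer was 50 mM Tris, 120 mM NaCl, 0.5 mM KCl, pH 7.4. Incubated 90 min at room temperature. Nonspecific binding defined with 1 μM citalopram. Ice-cold washes through PEI-soaked GF/B filters.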
Sequence of Sodium-dependent serotonin transporter (P31652 whole entry): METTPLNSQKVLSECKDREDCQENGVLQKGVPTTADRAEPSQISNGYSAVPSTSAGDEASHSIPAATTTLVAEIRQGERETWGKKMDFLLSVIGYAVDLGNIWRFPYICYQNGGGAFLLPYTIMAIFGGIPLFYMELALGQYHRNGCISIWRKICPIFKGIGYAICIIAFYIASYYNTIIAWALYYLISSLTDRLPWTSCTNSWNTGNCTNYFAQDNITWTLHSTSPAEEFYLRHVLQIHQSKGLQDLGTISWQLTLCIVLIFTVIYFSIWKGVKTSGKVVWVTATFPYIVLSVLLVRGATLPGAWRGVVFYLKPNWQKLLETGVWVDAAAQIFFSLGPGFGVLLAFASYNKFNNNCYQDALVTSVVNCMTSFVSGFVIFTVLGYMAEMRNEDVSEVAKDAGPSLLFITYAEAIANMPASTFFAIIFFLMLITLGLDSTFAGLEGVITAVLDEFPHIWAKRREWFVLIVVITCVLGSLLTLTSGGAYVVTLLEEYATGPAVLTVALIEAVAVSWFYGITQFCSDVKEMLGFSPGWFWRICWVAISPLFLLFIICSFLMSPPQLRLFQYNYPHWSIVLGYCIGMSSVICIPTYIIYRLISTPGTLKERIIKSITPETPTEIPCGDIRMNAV

Assay [3] concerns the target Norepinephrine transporter (Rattus norvegicus, UniProt Q9WTR4). Kind of assay: Selectivity for the norepinephrine transporter using [3H]nisoxetine binding assay. In a few lines:
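Norepinephrine transporter binding used 8 mg frontal cortex from male Sprague–Dawley rats with 0.5 nM [3H]nisoxetine. Incubated 60 min. Nonspecific binding defined with 1 μM desipramine. Ice-cold washes through PEI-soaked GF/B filters.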

The target in assay [4] is T1, Sodium-dependent dopamine transporter. Kind of assay: Inhibitory potency against dopamine (DA) transporter using [3H]WIN-35428 (WIN-) binding assay.
For assay [5], the target named is Monoamine transporters; serotonin & dopamine (Rattus norvegicus) (UniProt P31652+P23977). In words: Ratio of IC50 of 5-HT (serotonin transporter) to IC50 of DA (dopamine transporter). Format: protein assay.
Sequence of Monoamine transporters; serotonin & dopamine (Rattus norvegicus) (P23977 whole entry, looked up): as the sequence (P23977 whole entry) above
Sequence of Monoamine transporters; serotonin & dopamine (Rattus norvegicus) (P31652 whole entry, looked up): as the sequence (P31652 whole entry) above
The target in assay [6] is Monoamine transporters; Norepininephrine & dopamine (Rattus norvegicus) (UniProt P23977+Q9WTR4). In words: Ratio of IC50 of NE (norepinephrine transporter) to IC50 of DA (dopamine transporter). The assay is classed as protein assay.

The structures appear in SMILES notation. Some results are limits rather than exact numbers.

Sequence of Norepinephrine transporter (Q9WTR4 whole entry): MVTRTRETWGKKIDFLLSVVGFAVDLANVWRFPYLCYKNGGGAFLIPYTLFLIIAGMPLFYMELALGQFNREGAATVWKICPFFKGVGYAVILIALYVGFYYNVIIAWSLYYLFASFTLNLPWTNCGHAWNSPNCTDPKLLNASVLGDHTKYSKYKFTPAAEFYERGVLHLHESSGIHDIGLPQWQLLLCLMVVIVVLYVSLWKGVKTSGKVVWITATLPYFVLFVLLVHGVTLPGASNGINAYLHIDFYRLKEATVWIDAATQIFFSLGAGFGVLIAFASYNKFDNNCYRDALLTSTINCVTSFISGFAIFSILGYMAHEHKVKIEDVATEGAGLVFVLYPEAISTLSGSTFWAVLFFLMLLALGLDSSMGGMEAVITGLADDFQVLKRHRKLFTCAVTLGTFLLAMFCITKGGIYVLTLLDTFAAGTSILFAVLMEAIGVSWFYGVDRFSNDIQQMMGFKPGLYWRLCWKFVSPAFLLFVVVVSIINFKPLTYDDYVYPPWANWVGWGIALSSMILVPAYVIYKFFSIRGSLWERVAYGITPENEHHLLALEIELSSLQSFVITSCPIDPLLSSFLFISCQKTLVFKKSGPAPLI

Broadly, the IC50 is the concentration at which inhibition is half-maximal. Low values mean inhibition by little substance, high ones a need for much substance. For the compound `CN(C)C1C2CCC(CC2=O)C1c1ccccc1` (stereo in doubt; 13) [listing 1 of 2 here], the IC50 stood at 24.7 µM in assay [1], 61.2 µM in assay [2], 10.6 µM in assay [3] and 10.3 µM in assay [4].
As to `CN(C)C1C2CCC(CC2OC(=O)c2ccccc2)C1c1ccccc1` (stereo in doubt; 18) [listing 1 of 2 here], the IC50 in assay [1] turned out to be 4.84 µM; in assay [2], 0.76 µM; in assay [3], 7.38 µM; in assay [4] it was 2.2 µM.
`CN(C)C1C2CCC(CC2=O)C1c1ccccc1` (stereo in doubt; 13) [listing 2 of 2 here]: the Ratio in assay [5] came to 5.9; in assay [6], 1.
With `CN(C)C1C2CCC(CC2OC(=O)c2ccccc2)C1c1ccccc1` (stereo in doubt; 18) [listing 2 of 2 here], the Ratio in assay [5] came to 0.35; in assay [6], 3.4.
`CC(=O)OC1CC2CCC1C(N(C)C)C2c1ccccc1` (stereo in doubt; 9) [listing 1 of 2 here]: the IC50 worked out at 4.93 µM in assay [1], 2.45 µM in assay [2], 0.535 µM in assay [3] and 5.33 µM in assay [4].
Take `CN(C)C1C2CCC(CC2=O)C1c1ccccc1` (stereo in doubt; 6) [listing 1 of 2 here]: the IC50 turned out to be 9.14 µM in assay [1], 31.4 µM in assay [2], 4.12 µM in assay [3] and 4.01 µM in assay [4].
With `CC(=O)OC1CC2CCC1C(N(C)C)C2c1ccccc1` (stereo in doubt; 9) [listing 2 of 2 here], the Ratio in assay [5] was determined as 0.46; in assay [6] it was 0.1.
Turning to `CN(C)C1C2CCC(CC2O)C1c1ccccc1` (stereo in doubt; 8) [listing 1 of 2 here], the IC50 in assay [1] is 2.81 µM; in assay [2], 21.8 µM; in assay [3] it was 7.23 µM; in assay [4] it was 2.04 µM.
As for `CN(C)C1C2CCC(CC2O)C1c1ccccc1` (stereo in doubt; 15) [listing 1 of 2 here], the Ratio is over 10 in assay [5] and 3.5 in assay [6].
Take `CC(=O)OC1CC2CCC1C(N(C)C)C2c1ccccc1` (stereo in doubt; 10) [listing 1 of 2 here]: the IC50 in assay [1] turned out to be 25.8 µM; in assay [2], 176 µM; in assay [3], 55.4 µM; in assay [4], 12.2 µM.
In the case of `CN(C)C1C2CCC(CC2OC(=O)c2ccccc2)C1c1ccccc1` (stereo in doubt; 19) [listing 1 of 2 here], the IC50 in assay [1] was 8.24 µM; in assay [2], 1.88 µM; in assay [3], 4.19 µM; in assay [4] it was 2.27 µM.
For `CN(C)C1C2CCC(CC2OC(=O)c2ccccc2)C1c1ccccc1` (stereo in doubt; 19) [listing 2 of 2 here], the Ratio stood at 0.83 in assay [5] and 1.8 in assay [6].
With `COC(=O)[C@H](c1ccccc1)[C@H]1CCCCN1` [DEXMETHYLPHENIDATE], the figures for the IC50 in assay [2] and in assay [3] were 224 µM and 0.989 µM, respectively.
With `CN(C)C1C2CCC(CC2OC(=O)c2ccccc2)C1c1ccccc1` (stereo in doubt; 11) [listing 1 of 2 here], the IC50 in assay [1] was determined as 0.372 µM; in assay [2], 0.053 µM; in assay [3], 0.225 µM; in assay [4], 0.358 µM.
`CN(C)C1C2CCC(CC2OC(=O)c2ccccc2)C1c1ccccc1` (stereo in doubt; 12) [listing 1 of 2 here]: the IC50 was 0.687 µM in assay [1], 11.1 µM in assay [2], 1.47 µM in assay [3] and 0.27 µM in assay [4].
Consider `CN(C)C1C2CCC(CC2O)C1c1ccccc1` (stereo in doubt; 7) [listing 1 of 2 here], for which the Ratio in assay [5] is 4.7; in assay [6], 0.85.
Consider `CN(C)C1C2CCC(CC2O)C1c1ccccc1` (stereo in doubt; 15) [listing 2 of 2 here], for which the IC50 in assay [1] was 23 µM; in assay [2] it was over 100 µM; in assay [3], 34.4 µM; in assay [4], 9.92 µM.
As for `CN(C)C1C2CCC(CC2OC(=O)c2ccccc2)C1c1ccccc1` (stereo in doubt; 11) [listing 2 of 2 here], the Ratio in assay [5] was found to be 0.15; in assay [6] it was 0.65.
On to `CC(=O)OC1CC2CCC1C(N(C)C)C2c1ccccc1` (stereo in doubt; 17) [listing 1 of 2 here], for which the IC50 is 75 µM in assay [1], 22.8 µM in assay [2], 46.8 µM in assay [3] and 45.6 µM in assay [4].
On to `CN(C)C1C2CCC(CC2O)C1c1ccccc1` (stereo in doubt; 8) [listing 2 of 2 here], for which the Ratio was 11 in assay [5] and 3.5 in assay [6].
Taken in the same sequence, the figures for `CN(C)C1C2CCC(CC2OC(=O)c2ccccc2)C1c1ccccc1` (stereo in doubt; 12) [listing 2 of 2 here] were 41 and 5.4.
Consider `CN(C)C1C2CCC(CC2O)C1c1ccccc1` (stereo in doubt; 7) [listing 2 of 2 here], for which the IC50 turned out to be 4.45 µM in assay [1], 8.38 µM in assay [2], 1.51 µM in assay [3] and 1.77 µM in assay [4].
For the compound `CN(C)C1C2CCC(CC2O)C1c1ccccc1` (stereo in doubt; 14) [listing 1 of 2 here], the IC50 in assay [1] came out at 10.9 µM; in assay [2], 12.3 µM; in assay [3] it was 7.73 µM; in assay [4] it was 7.04 µM.
Turning to `CC(=O)OC1CC2CCC1C(N(C)C)C2c1ccccc1` (stereo in doubt; 16) [listing 1 of 2 here], the Ratio in assay [5] was determined as 0.35; in assay [6], 0.76.
Take `CN(C)C1C2CCC(CC2=O)C1c1ccccc1` (stereo in doubt; 6) [listing 2 of 2 here]: the Ratio in assay [5] came to 7.8; in assay [6], 1.
In the case of `CN(C)CC1C2CCC(CC2)C1c1ccc(Cl)c(Cl)c1` (stereo not drawn), the IC50 in assay [2] came out at 0.261 µM; in assay [3], 0.096 µM.
`CC(=O)OC1CC2CCC1C(N(C)C)C2c1ccccc1` (stereo in doubt; 16) [listing 2 of 2 here]: the IC50 amounted to 16.3 µM in assay [1], 4.77 µM in assay [2], 10.4 µM in assay [3] and 13.6 µM in assay [4].
As for `CN(C)C1C2CCC(CC2O)C1c1ccccc1` (stereo in doubt; 14) [listing 2 of 2 here], the figures for the Ratio in assay [5] and in assay [6] were 1.7 and 1.1, respectively.
Taken in the same sequence, the figures for `CC(=O)OC1CC2CCC1C(N(C)C)C2c1ccccc1` (stereo in doubt; 10) [listing 2 of 2 here] were 14 and 4.5.
Regarding `CC(=O)OC1CC2CCC1C(N(C)C)C2c1ccccc1` (stereo in doubt; 17) [listing 2 of 2 here], the Ratio in assay [5] worked out at 0.5; in assay [6], 1.
